The text below walks through data of PMC9104225 (ACS chemical biology, 2021).

Residues, ends and D or L forms follow the SMILES beside them. *: point of attachment. AMC = Cc1cc(=O)oc2cc(N*)ccc12; Cbz = O=C(OCc1ccccc1)* A value given as a limit tells only on which side of the number the result lay.

The target in one series is Cathepsin X (Homo sapiens, UniProt Q9UBR2). It is filed as biochemical. The following applies: pH 4.6, without pre-incubation.
The next series has as its target T1, Cathepsin K (Homo sapiens, UniProt P43235).
T1 sequence (P43235 115-329): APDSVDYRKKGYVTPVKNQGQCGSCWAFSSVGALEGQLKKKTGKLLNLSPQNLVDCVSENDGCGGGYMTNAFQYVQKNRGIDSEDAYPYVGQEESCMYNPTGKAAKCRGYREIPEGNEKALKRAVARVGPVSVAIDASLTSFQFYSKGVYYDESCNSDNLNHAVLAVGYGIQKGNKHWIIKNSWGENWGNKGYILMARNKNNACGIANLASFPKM
Nature of the series: Specificity of inhibitors: cathepsin K activity with Z-Phe-Arg-AMC. It is filed as biochemical. Particulars: for % inhibition: pH 4.6, at 16 μM (16,000 nM) inhibitor.

The target in a further series is Cathepsin S (Homo sapiens, UniProt P25774). Nature of the series: Specificity of inhibitors: cathepsin S activity with Z-Phe-Arg-AMC. It is filed as biochemical. The following applies: for % inhibition / IC50: Cathepsin S; for % inhibition: at 16 μM (16,000 nM) inhibitor; for IC50: without pre-incubation.
In series [1] the target is T2, cathepsin B (Homo sapiens, UniProt P07858). Nature of the series: Cathepsin B inhibition, fluorogenic assay with Z-Phe-Arg-AMC substrate. It is filed as biochemical. Particulars: for Ki: irreversible inhibitor KI, mean ± SD; for reduction of cathepsin B activity with Z-Phe-Arg-AMC as substrate: 64 nM inhibitor.
In series [2] the target is T3, Cathepsin L (Homo sapiens, UniProt P07711). Nature of the series: Specificity of inhibitors: cathepsin L activity with Z-Phe-Arg-AMC. It is filed as biochemical. Particulars: for IC50: pH 4.6, without pre-incubation.
The next series deals with Cathepsin C (Homo sapiens, UniProt P53634). Nature of the series: Specificity of inhibitors: cathepsin C activity with Gly-Arg-AMC. It is filed as biochemical. The following applies: for IC50: Cathepsin C, without pre-incubation.
Series [3] deals with T4, Cathepsin V (Homo sapiens, UniProt O60911). Nature of the series: Specificity of inhibitors: cathepsin V activity with Z-Phe-Arg-AMC. It is filed as biochemical. The following applies: for IC50: without pre-incubation.
A further series addresses Cathepsin H (Homo sapiens, UniProt P09668). Nature of the series: Specificity of inhibitors: cathepsin H activity with Arg-AMC. It is filed as biochemical.
The target of series [4] is T3, Cathepsin L. Nature of the series: Specificity of peptide-AMC substrates: cleavage by cathepsin L. It is filed as biochemical.
Series [5] deals with T2, cathepsin B. Nature of the series: pH profile of cathepsin B activity with peptide-AMC substrates. It is filed as biochemical. The following applies: substrate 60 μM, pH 2 to 9. An outline of the steps: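 Activated cathepsin B (0.04 ng/μL) was run with 60 μM of each peptide-AMC substrate. Buffers were 50 mM citrate phosphate at pH 2.2–7.4 in 0.4-unit steps plus pH 7.2, and 50 mM Tris-HCl at pH 7.4–9.0. Assays ran at 25 °C with ex360/em460. Activity was taken as RFU/sec, the highest slope over 10 consecutive readings. Results are mean ± SEM, n=3.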

The target in series [6] is T4, Cathepsin V. Nature of the series: Specificity of peptide-AMC substrates: cleavage by cathepsin V. It is filed as biochemical.
Series [7] addresses intracellular cathepsin B in SHSY5Y human neuroblastoma cells (Homo sapiens, UniProt P07858). It is filed as cell-based. The following applies: 50 μM, 6 hrs. An outline of the steps:
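Intact SHSY5Y cells were treated with test compound for 6 h at 37 °C. They were washed 3× in PBS, homogenised in 0.32 M sucrose and freeze-thawed. Cathepsin B activity was taken as the CA-074-sensitive fraction, normalised to DC-assay protein. Output is nmol AMC/μg/min, mean + SD, n=6, t-test.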

The target of series [8] is cathepsin B activity in human neuroblastoma cell lysate (Homo sapiens, UniProt P07858). Nature of the series: Cathepsin B activity in neuroblastoma cell homogenate in presence of inhibitors. It is filed as biochemical. The following applies: 1 μM inhibitor; SHSY5Y homogenate; Z-Arg-Arg-AMC substrate; pH 5.5. Put shortly:
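SHSY5Y cells were grown in 50% MEMalpha/50% F12-K with 10% heat-inactivated FBS at 37 °C under 5% CO2. They were collected in 0.32 M sucrose and freeze-thawed to give homogenate. CA-074-sensitive activity was taken as cathepsin B. Protein was measured by DC assay. Output is nmol AMC/μg/min, mean ± SD, Student's t-test.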

[9] abbreviates: cathepsin B, pH 4.6, without preincubation, Z-Phe-Arg-AMC 40 μM.
Setting [10] is: cathepsin B, pH 7.2, without preincubation, Z-Phe-Arg-AMC 40 μM.
Setting [11] is: pH not stated in the sentence for Z-Glu-Lys-AMC, pH 4.6 for Z-Phe-Arg-AMC.

T3 sequence (P07711 114-333): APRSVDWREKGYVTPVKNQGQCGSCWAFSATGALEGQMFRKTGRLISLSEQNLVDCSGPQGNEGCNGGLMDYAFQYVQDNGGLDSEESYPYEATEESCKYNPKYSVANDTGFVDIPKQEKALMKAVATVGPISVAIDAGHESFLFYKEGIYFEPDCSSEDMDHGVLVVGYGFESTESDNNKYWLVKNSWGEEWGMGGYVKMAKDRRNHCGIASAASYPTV
Sequence of Cathepsin S (P25774 115-331): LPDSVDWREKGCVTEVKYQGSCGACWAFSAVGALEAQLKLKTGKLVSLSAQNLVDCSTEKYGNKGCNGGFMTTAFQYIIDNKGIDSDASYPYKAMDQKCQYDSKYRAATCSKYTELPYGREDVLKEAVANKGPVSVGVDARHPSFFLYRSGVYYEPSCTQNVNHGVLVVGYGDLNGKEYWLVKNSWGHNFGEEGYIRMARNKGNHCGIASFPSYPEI
Sequence of Cathepsin H (P09668 116-335 limits assumed, other chains not shown): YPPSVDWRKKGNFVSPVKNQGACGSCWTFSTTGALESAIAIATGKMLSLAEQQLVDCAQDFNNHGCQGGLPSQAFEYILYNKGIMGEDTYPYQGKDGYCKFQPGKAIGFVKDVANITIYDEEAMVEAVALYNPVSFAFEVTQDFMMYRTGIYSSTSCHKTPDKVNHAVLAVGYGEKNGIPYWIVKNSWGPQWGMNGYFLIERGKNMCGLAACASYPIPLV
T4 sequence (O60911 114-334): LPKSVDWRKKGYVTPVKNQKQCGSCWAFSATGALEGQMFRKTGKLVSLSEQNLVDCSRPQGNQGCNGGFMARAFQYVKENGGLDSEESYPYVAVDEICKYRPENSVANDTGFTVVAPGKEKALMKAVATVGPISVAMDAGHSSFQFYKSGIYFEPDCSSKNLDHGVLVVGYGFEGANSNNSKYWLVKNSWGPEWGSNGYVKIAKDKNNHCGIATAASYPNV
Sequence of Cathepsin C (P53634 25-134 limits assumed): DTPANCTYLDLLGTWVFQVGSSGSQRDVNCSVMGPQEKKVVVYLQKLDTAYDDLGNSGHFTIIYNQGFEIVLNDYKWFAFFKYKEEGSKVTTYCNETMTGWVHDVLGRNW
Sequence of Cathepsin C (P53634 231-394 limits assumed): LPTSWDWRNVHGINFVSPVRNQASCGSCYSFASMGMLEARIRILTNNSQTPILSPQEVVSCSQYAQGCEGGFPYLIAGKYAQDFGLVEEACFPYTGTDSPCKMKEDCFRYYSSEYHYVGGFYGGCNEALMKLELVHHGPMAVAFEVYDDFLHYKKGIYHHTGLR
Sequence of Cathepsin C (P53634 395-463 limits assumed): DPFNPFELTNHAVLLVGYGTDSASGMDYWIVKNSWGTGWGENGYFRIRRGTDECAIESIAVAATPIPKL
Sequence of Cathepsin X (Q9UBR2 62-303): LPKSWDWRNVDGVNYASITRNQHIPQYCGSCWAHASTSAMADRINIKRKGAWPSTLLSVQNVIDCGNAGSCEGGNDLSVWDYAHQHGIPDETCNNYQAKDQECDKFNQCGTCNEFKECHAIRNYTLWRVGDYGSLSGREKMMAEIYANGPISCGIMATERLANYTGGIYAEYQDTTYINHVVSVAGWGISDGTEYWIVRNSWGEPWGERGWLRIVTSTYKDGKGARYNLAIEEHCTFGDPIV

On to `Cc1cccc(C)c1C(=O)OCC(=O)C(CCCCN)NC(=O)C(CCC(=O)O)NC(=O)OCc1ccccc1` (stereo not drawn) [Z-Glu-Lys-AOMK], for which the half-inhibitory concentration (IC50) on Cathepsin X was over 16 µM; against Cathepsin K (pH 4.6, without pre-incubation) it was over 16 µM; on Cathepsin K (pH 7.2, without pre-incubation) it was over 16 µM; at Cathepsin S (pH 4.6), over 16 µM; at Cathepsin S (pH 7.2) it was over 16 µM; on cathepsin B [1] (setting [9]) it was 1.1 µM. Besides, the IC50 is 0.32 ± 0.045 µM against cathepsin B [1] (setting [10]); over 16 µM at Cathepsin L [2]; 8.6 µM on Cathepsin C (pH 4.6); 12 µM on Cathepsin C (pH 7.2); 1.9 µM at Cathepsin V [3] (Cathepsin V, pH 4.6); over 16 µM against Cathepsin V [3] (Cathepsin V, pH 7.2). Moreover, the IC50 against Cathepsin H (pH 4.6, without pre-incubation) is over 16 µM; on Cathepsin H (pH 7.2, without pre-incubation), over 16 µM. The “% inhibition” value at Cathepsin K was determined as 10%; at Cathepsin S (pH 4.6), 26%; on Cathepsin S (pH 7.2) it was 30%; on Cathepsin L [2] (pH 4.6, at 16 μM (16,000 nM) inhibitor), 23%; on Cathepsin V [3] (Cathepsin V, pH 7.2, at 16 μM (16,000 nM) inhibitor), 10%. Also, the second-order inactivation constant (kinact/KI) is 2000 M⁻¹ s⁻¹ on cathepsin B [1] (cathepsin B, pH 4.6) and 8200 M⁻¹ s⁻¹ on cathepsin B [1] (cathepsin B, pH 7.2). The Ki is 7.9 µM at cathepsin B [1] (cathepsin B, pH 4.6) and 2.3 µM on cathepsin B [1] (cathepsin B, pH 7.2). Also, the “fold more potent for cathepsin B than cathepsin C (IC50)” value on Cathepsin C (pH 7.2) came out at 38 fold.

Consider `Cc1cc(=O)oc2cc(NC(=O)[C@H](CCCCN)NC(=O)[C@H](CCC(=O)O)NC(=O)OCc3ccccc3)ccc12` [Z-Glu-Lys-AMC] (Cbz-Glu-Lys-{AMC}), for which the “substrate activity for cathepsin L” value at Cathepsin L [4] (setting [11]) is given as “no activity”. Further, the “pH of maximal (optimal) hydrolysis by cathepsin B” value on cathepsin B [5] is 4.6 pH. The “substrate activity for cathepsin V” value on Cathepsin V [6] (setting [11]) is given as “no activity”.

On to `Cc1cccc(C)c1C(=O)OCC(=O)[C@H](CCCCN)NC(=O)[C@H](CCCN=C(N)N)NC(=O)OCc1ccccc1` [Z-Arg-Lys-AOMK], for which the cell permeability entry in [7] is given as “cell permeable”. Besides, the IC50 is over 16 µM against Cathepsin X; over 16 µM against Cathepsin K (pH 4.6, without pre-incubation); over 16 µM on Cathepsin K (pH 7.2, without pre-incubation); over 16 µM at Cathepsin S (pH 4.6); 2.2 µM on Cathepsin S (pH 7.2); 1.5 µM on cathepsin B [1] (setting [9]). In addition, the 50% inhibitory concentration (IC50) on cathepsin B [1] (cathepsin B, pH 6.8) was 0.022 µM; against cathepsin B [1] (setting [10]), 0.02 ± 0.0083 µM; against Cathepsin L [2], over 16 µM; at Cathepsin C (pH 4.6), over 16 µM; on Cathepsin C (pH 7.2), 0.85 µM; on Cathepsin V [3] (Cathepsin V, pH 7.2), 0.44 µM. Further, the IC50 against Cathepsin H (pH 4.6, without pre-incubation) is over 16 µM; at Cathepsin H (pH 7.2, without pre-incubation) it was over 16 µM. Further, on Cathepsin K, the “% inhibition” value was “no inhibition”. Besides, the “fold more potent for cathepsin B than cathepsin S (IC50)” value at Cathepsin S (pH 7.2) is given as 110 fold. Also, the “reduction of cathepsin B activity with Z-Phe-Arg-AMC as substrate” value on cathepsin B [1] (pH 4.6) turned out to be 5%; on cathepsin B [1] (pH 7.2), 93%. Besides, the inactivation efficiency (kinact/KI) was determined as 1800 M⁻¹ s⁻¹ on cathepsin B [1] (cathepsin B, pH 4.6) and 110000 M⁻¹ s⁻¹ at cathepsin B [1] (cathepsin B, pH 7.2). For the same compound, the Ki on cathepsin B [1] (cathepsin B, pH 4.6) came out at 15 µM; at cathepsin B [1] (cathepsin B, pH 7.2), 0.13 ± 0.05 µM. For the same compound, the “fold greater potency at pH 7.2 compared to pH 4.6 (KI values)” value on cathepsin B [1] (cathepsin B, ratio of KI at pH 4.6 and pH 7.2) was found to be 115 fold. The “inhibition of proteolytic (cathepsin B) activity in cell lysate” value in series [8] is on record as “completely inhibited”. On Cathepsin C (pH 7.2), the “fold more potent for cathepsin B than cathepsin C (IC50)” value is 43 fold. Besides, on Cathepsin V [3] (pH 7.2), the “fold more potent for cathepsin B than cathepsin V (IC50)” value is on record as 22 fold. The “inhibition at 16 μM” value against Cathepsin H (pH 4.6, at 16 μM inhibitor) is given as “no inhibition”.

Take `Cc1cc(=O)oc2cc(NC(=O)C(CCCN=C(N)N)NC(=O)C(Cc3ccccc3)NC(=O)OCc3ccccc3)ccc12` (stereo not drawn) [Z-Phe-Arg-AMC, reference compound] (Cbz-Phe-Arg-{AMC}; configuration not given here): at Cathepsin L [4] (setting [11]), the “substrate activity for cathepsin L” value is “cleaved”. The “substrate activity for cathepsin V” value on Cathepsin V [6] (setting [11]) was “cleaved”.

Consider `CCCNC(=O)[C@H]1O[C@@H]1C(=O)N[C@H](C(=O)N1CCC[C@H]1C(=O)O)[C@@H](C)CC` [CA-074, reference compound], for which the “inhibition of proteolytic (cathepsin B) activity in cell lysate” value in series [8] was “completely inhibited”.

Take `Cc1cc(=O)oc2cc(NC(=O)[C@H](CCCCN)NC(=O)[C@H](CCCNC(=N)N)NC(=O)OCc3ccccc3)ccc12` [Z-Arg-Lys-AMC] (Cbz-Arg-Lys-{AMC}): at Cathepsin L [4] (pH 7.2), the “substrate activity for cathepsin L” value is “no activity”. Further, the “pH of maximal (optimal) hydrolysis by cathepsin B” value on cathepsin B [5] is reported as 7.8 pH. At Cathepsin V [6] (pH 7.2), the “substrate activity for cathepsin V” value is listed as “no activity”.
